In ChEMBL document CHEMBL1143122, “Novel analogs of D-e-MAPP and B13. Part 1: synthesis and evaluation as potential anticancer agents” (Bioorg Med Chem, 2008):

Tests used:
SF-268 = test: Antiproliferative activity against human SF268 cells after 48 hrs; assay type: functional; conditions: SF-268, 48 h
Outline: (§1)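 NCI 60-cell screen. Cells were grown in RPMI 1640 with 5% FBS and 2 mM L-glutamine, then plated at 5,000–40,000 cells/well according to doubling time and preincubated for 24 h at 37 °C in 5% CO2. Compounds were dissolved in DMSO at 400× the top final concentration and tested at five 10-fold dilutions from 10−4 to 10−8 M for 48 h. Growth was read spectrophotometrically; GI50 is 50% net protein reduction.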

HCT-15 = test: Antiproliferative activity against human HCT15 cells after 48 hrs; assay type: functional; conditions: Homo sapiens, HCT-15, 48 h; outline: as §1
OVCAR-8 = test: Antiproliferative activity against human OVCAR8 cells after 48 hrs; assay type: functional; conditions: OVCAR-8, 48 h; outline: as §1
CAKI-1 = test: Antiproliferative activity against human CAKI1 cells after 48 hrs; assay type: functional; conditions: CAKI-1, 48 h; outline: as §1
HOP-62 = test: Antiproliferative activity against human HOP62 cells after 48 hrs; assay type: functional; conditions: HOP-62, 48 h; outline: as §1
MCF7 [1] = test: Drug level in human MCF7 cells at 10 uM per 10^6 cells after 0.5 hrs; assay type: ADME, cell-based; conditions: mcf7, 0.5 h
Outline: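 MCF7 cells kept in RPMI 1640 with 10% fetal calf serum at 37 °C, 5% CO2, then treated with 10 μM analog. Intracellular analog measured over time by HPLC-MS in positive-ion MRM mode. Quantified against calibration curves made by spiking an artificial matrix with standards plus internal standard, using analyte/IS peak-area ratios and linear regression. Reported as pmol per 1×10^6 cells.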

LOX IMVI = test: Antiproliferative activity against human LOXIMVI cells after 48 hrs; assay type: functional; outline: as §1
MDA-MB-231 = test: Antiproliferative activity against human MDA-MB-231 cells after 48 hrs; assay type: functional; conditions: MDA-MB-231, 48 h; outline: as §1
U-251 = test: Antiproliferative activity against human U251 cells after 48 hrs; assay type: functional; conditions: U-251, 48 h
Outline: (§2)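 NCI 60-cell-line screen. Lines grown in RPMI 1640 with 5% fetal bovine serum and 2 mM L-glutamine, plated at 5,000–40,000 cells/well according to doubling time, left 24 h at 37 °C in 5% CO2. Drug stocks in DMSO at 400-fold the top final concentration. Five 10-fold dilutions, 10−4 to 10−8 M, incubated 48 h. Growth read spectrophotometrically as net protein; GI50 taken as 50% reduction.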

UO-31 = test: Antiproliferative activity against human UO31 cells after 48 hrs; assay type: functional; conditions: UO-31, 48 h; outline: as §2
NCI-H322M = test: Antiproliferative activity against human NCI-H322M cells after 48 hrs; assay type: functional; outline: as §1
RPMI-8226 = test: Antiproliferative activity against human RPMI8226 cells after 48 hrs; assay type: functional; conditions: RPMI-8226, 48 h; outline: as §1
UACC-62 = test: Antiproliferative activity against human UACC62 cells after 48 hrs; assay type: functional; conditions: UACC-62, 48 h; outline: as §2
DU-145 = test: Antiproliferative activity against human DU145 cells after 48 hrs; assay type: functional; conditions: DU-145, 48 h; outline: as §1
NCI-H460 = test: Antiproliferative activity against human NCI-H460 cells after 48 hrs; assay type: functional; conditions: NCI-H460, 48 h; outline: as §1
[2] = Antiproliferative activity against human […] cells after 48 hrs; assay type: functional; outline: as §1
T47D = test: Antiproliferative activity against human T47D cells after 48 hrs; assay type: functional; outline: as §2
BT-549 = test: Antiproliferative activity against human BT549 cells after 48 hrs; assay type: functional; conditions: BT-549, 48 h; outline: as §1
SNB-75 = test: Antiproliferative activity against human SNB75 cells after 48 hrs; assay type: functional; conditions: SNB-75, 48 h; outline: as §1
OVCAR-5 = test: Antiproliferative activity against human OVCAR5 cells after 48 hrs; assay type: functional; conditions: OVCAR-5, 48 h; outline: as §1
MDA-MB-435 = test: Antiproliferative activity against human MDA-MB-435 cells after 48 hrs; assay type: functional; outline: as §1
HOP-92 = test: Antiproliferative activity against human HOP92 cells after 48 hrs; assay type: functional; conditions: HOP-92, 48 h; outline: as §1
SK-MEL-2 = test: Antiproliferative activity against human SKMEL2 cells after 48 hrs; assay type: functional; conditions: SK-MEL-2, 48 h; outline: as §1
SK-MEL-28 = test: Antiproliferative activity against human SKMEL28 cells after 48 hrs; assay type: functional; conditions: SK-MEL-28, 48 h; outline: as §1
K562 = test: Antiproliferative activity against human K562 cells after 48 hrs; assay type: functional; conditions: K562, 48 h; outline: as §1
MOLT-4 = test: Antiproliferative activity against human MOLT4 cells after 48 hrs; assay type: functional; conditions: MOLT-4, 48 h; outline: as §1
UACC-257 = test: Antiproliferative activity against human UACC257 cells after 48 hrs; assay type: functional; conditions: UACC-257, 48 h; outline: as §2
SK-OV-3 = test: Antiproliferative activity against human SKOV3 cells after 48 hrs; assay type: functional; conditions: SK-OV-3, 48 h; outline: as §1
MCF7 [3] = test: Antiproliferative activity against human MCF7 cells after 48 hrs; assay type: functional, cell-based; conditions: MCF7, 48 h
[4] = read-out: Log LC50 (the source's name) (converted)

In the case of `C[C@@H](NC(=O)CCCCCCCCCCCCCCC[n+]1ccccc1)[C@@H](O)c1ccccc1.[Br-]`, the GI50 (SF-268) is reported as 1.66 µM, the LC50 (SF-268) is reported as 6.03 µM and the TGI (SF-268; read-out: Log TGI (converted)) is reported as 3.16 µM. The GI50 (HCT-15) was 17.8 µM, the LC50 (HCT-15) was 58.9 µM and the TGI (HCT-15; read-out: Log TGI (converted)) was 32.4 µM. For the same molecule, the GI50 (OVCAR-8) was 2.75 µM, the CC50 (OVCAR-8; [4]) was over 100 µM and the TGI (OVCAR-8; read-out: Log TGI (converted)) was 13.5 µM. It also gave a GI50 (CAKI-1) of 1.38 µM, a CC50 (CAKI-1; [4]) of 66.1 µM and a TGI (CAKI-1; read-out: Log TGI (converted)) of 30.2 µM. The GI50 (HOP-62) was 2.69 µM, the CC50 (HOP-62; [4]) was 38 µM and the TGI (HOP-62; read-out: Log TGI (converted)) was 8.91 µM. The Drug uptake (MCF7 [1]) was 800 pmol, the GI50 (LOX IMVI) was 3.55 µM and the LC50 (LOX IMVI) was 51.3 µM. It also gave a TGI (LOX IMVI; read-out: Log TGI (converted)) of 13.5 µM, a GI50 (MDA-MB-231) of 1.74 µM and an LC50 (50% lethal concentration) (MDA-MB-231) of 7.59 µM. It also gave a TGI (MDA-MB-231; read-out: Log TGI (converted)) of 3.63 µM, a GI50 (U-251) of 1.41 µM and a CC50 (U-251; [4]) of 5.25 µM. It also gave a TGI (U-251; read-out: Log TGI (converted)) of 2.75 µM, a GI50 (UO-31) of 19.1 µM and an LC50 (UO-31) of 93.3 µM. The TGI (UO-31; read-out: Log TGI (converted)) was 41.7 µM, the GI50 (NCI-H322M) was 11 µM and the CC50 (NCI-H322M; [4]) was 49 µM. It also gave a TGI (NCI-H322M; read-out: Log TGI (converted)) of 22.9 µM, a GI50 (RPMI-8226) of 0.288 µM and a CC50 (RPMI-8226; [4]) of 5.13 µM. It also gave a TGI (RPMI-8226; read-out: Log TGI (converted)) of 1.91 µM, a GI50 (UACC-62) of 1.48 µM and an LC50 (UACC-62) of 5.75 µM. It also gave a TGI (UACC-62; read-out: Log TGI (converted)) of 2.88 µM, a GI50 (DU-145) of 3.47 µM and a CC50 (DU-145; [4]) of 49 µM. The TGI (DU-145; read-out: Log TGI (converted)) was 15.1 µM, the GI50 (NCI-H460) was 2.95 µM and the CC50 (NCI-H460; [4]) was over 100 µM. It also gave a TGI (NCI-H460; read-out: Log TGI (converted)) of 11.5 µM, a GI50 [2] of 2.57 µM and an LC50 [2] of over 100 µM. For the same molecule, the TGI ([2]; read-out: Log TGI (converted)) was 8.71 µM, the GI50 (T47D) was 1.55 µM and the CC50 (T47D; [4]) was over 100 µM. It also gave a TGI (T47D; read-out: Log TGI (converted)) of 6.46 µM, a GI50 (BT-549) of 0.0692 µM and an LC50 (BT-549) of 3.39 µM. It also gave a TGI (BT-549; read-out: Log TGI (converted)) of 1.07 µM, a GI50 (SNB-75) of 2.95 µM and a CC50 (SNB-75; [4]) of 9.77 µM. The TGI (SNB-75; read-out: Log TGI (converted)) was 5.37 µM, the GI50 (OVCAR-5) was 5.25 µM and the CC50 (OVCAR-5; [4]) was 50.1 µM. The TGI (OVCAR-5; read-out: Log TGI (converted)) was 18.2 µM, the GI50 (MDA-MB-435) was 1.58 µM and the GI50 (MDA-MB-435; Homo sapiens, MDA-MB-435, 48 h) was 1.78 µM. It also gave an LC50 (MDA-MB-435; Homo sapiens, MDA-MB-435, 48 h) of 5.5 µM, a TGI (MDA-MB-435; Homo sapiens, MDA-MB-435, 48 h, read-out: Log TGI (converted)) of 2.95 µM and a GI50 (HOP-92) of 0.0407 µM. It also gave an LC50 (HOP-92) of 5.75 µM, a TGI (HOP-92; read-out: Log TGI (converted)) of 0.912 µM and a GI50 (SK-MEL-2) of 2.19 µM. It also gave a TGI (SK-MEL-2; read-out: Log TGI (converted)) of 4.37 µM, a GI50 (SK-MEL-28) of 1.7 µM and an LC50 (SK-MEL-28) of 5.75 µM. For the same molecule, the TGI (SK-MEL-28; read-out: Log TGI (converted)) was 3.16 µM, the GI50 (K562) was 0.832 µM and the LC50 (K562) was over 100 µM. The TGI (K562; read-out: Log TGI (converted)) was 3.98 µM, the GI50 (MOLT-4) was 2.51 µM and the LC50 (MOLT-4) was 100 µM. The TGI (MOLT-4; read-out: Log TGI (converted)) was 6.46 µM, the GI50 (UACC-257) was 1.58 µM and the TGI (UACC-257; read-out: Log TGI (converted)) was 3.39 µM. The GI50 (SK-OV-3) was 3.09 µM, the CC50 (SK-OV-3; [4]) was 60.3 µM and the TGI (SK-OV-3; read-out: Log TGI (converted)) was 13.5 µM. It also gave a GI50 (MCF7 [3]) of 1.58 µM, an LC50 (MCF7 [3]) of 8.51 µM and a TGI (MCF7 [3]; read-out: Log TGI (converted)) of 3.72 µM.
